ChEMBL document CHEMBL1150579, “Anti-lipid-peroxidative principles from Tournefortia sarmentosa” (J Nat Prod, 2002)

Legend:
[1] = Antioxidant activity against Cu2+-induced lipid peroxidation in human plasma LDL preincubated for 1 hr before Cu2+ challenge; assay type: functional, cell-free
How it was run: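 LDL from fasting plasma of healthy adult men not taking vitamin supplements. LDL was preincubated with compound at 37 °C for 1 h. Oxidation was started with CuSO4 (final 10 µM) and run for 2 h at 37 °C, shaken at 120 rpm. Conjugated dienes in the supernatant were read at 232 nm. IC50 is the concentration giving 50% inhibition of diene formation, taken from concentration curves.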

[2] = Antioxidant activity against Cu2+-induced lipid peroxidation in human plasma LDL preincubated for 1 hr before Cu2+ challenge relative to probucol; assay type: functional, cell-free
How it was run: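 Same Cu2+-induced human LDL assay as above, with 1 h compound preincubation, 10 µM CuSO4 for 2 h at 37 °C, and conjugated dienes read at 232 nm. Probucol (10 µM, in 10% ethanol) was the positive control, with its potency set at 1.0. Relative potency = IC50(probucol)/IC50(compound).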

| IC50 [1] | SMILES | Activity [2] |
| --- | --- | --- |
| 2720 nM | O=C(/C=C/c1ccc(O)c2c1C=Cc1cc(O)c(O)cc1O2)O[C@H](Cc1ccc(O)c(O)c1)C(=O)O [ISOSALVIANOLIC ACID C] | 1.6 |
| 1000 nM | O=C(/C=C/c1ccc(O)c2c1[C@H](C(=O)O)[C@@H](c1ccc(O)c(O)c1)O2)O[C@H](Cc1ccc(O)c(O)c1)C(=O)O [LITHOSPERMIC ACID] | 4.3 |
| 4300 nM | CC(C)(Sc1cc(C(C)(C)C)c(O)c(C(C)(C)C)c1)Sc1cc(C(C)(C)C)c(O)c(C(C)(C)C)c1 [PROBUCOL] |  |
| 1810 nM | O=C(/C=C/c1ccc(O)c(O)c1)O[C@H](Cc1ccc(O)c(O)c1)C(=O)O [ROSMARINIC ACID] | 2.2 |
| 590 nM | O=C(/C=C/c1ccc(O)c(O)c1/C=C/c1ccc(O)c(O)c1)O[C@H](Cc1ccc(O)c(O)c1)C(=O)O [SALVIANOLIC ACID A] | 7.3 |
| 5440 nM | O=C(O)/C=C/c1ccc(O)c(O)c1/C=C/c1ccc(O)c(O)c1 [SALVIANOLIC ACID F] | 0.8 |
| 4700 nM | O=Cc1ccc(O)c2oc(-c3ccc(O)c(O)c3)cc12 [TOURNEFOLAL] | 1.09 |
| 4810 nM | O=C(O)/C=C/c1ccc(O)c2oc(-c3ccc(O)c(O)c3)cc12 [TOURNEFOLIC ACID A] | 1.1 |
| 510 nM | CCOC(=O)/C=C/c1ccc(O)c2c1C=Cc1cc(O)c(O)cc1O2 [TOURNEFOLIC ACID B ETHYL ESTER] | 8.6 |
| 2320 nM | O=C(O)/C=C/c1ccc(O)c2c1C=Cc1cc(O)c(O)cc1O2 [TOURNEFOLIC ACID B] | 1.9 |
